“And” between values parts separate entries of the source, which are not always exact repeats. Equal entries are not always repeated.
Experiments:
[1] = target: T1, Transient receptor potential cation channel subfamily V member 1 (Rattus norvegicus, UniProt O35433); assay: Antagonist activity against acid-induced 45calcium ion uptake in CHO cells expressing rat TRPV1 at pH5; format: functional, cell-based
Outline: (§1)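 CHO cells recombinantly expressing rat TRPV1; inhibition of 45Ca2+ uptake triggered by capsaicin or by acid, pH 5. Functional IC50 in nM, averaged over at least two independent experiments, each with three replicates per concentration.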

[2] = target: T1, Transient receptor potential cation channel subfamily V member 1; assay: Antagonist activity against capsaicin-induced 45calcium ion uptake in CHO cells expressing rat TRPV1; format: functional, cell-based; outline: as §1

T1 sequence (O35433 whole entry): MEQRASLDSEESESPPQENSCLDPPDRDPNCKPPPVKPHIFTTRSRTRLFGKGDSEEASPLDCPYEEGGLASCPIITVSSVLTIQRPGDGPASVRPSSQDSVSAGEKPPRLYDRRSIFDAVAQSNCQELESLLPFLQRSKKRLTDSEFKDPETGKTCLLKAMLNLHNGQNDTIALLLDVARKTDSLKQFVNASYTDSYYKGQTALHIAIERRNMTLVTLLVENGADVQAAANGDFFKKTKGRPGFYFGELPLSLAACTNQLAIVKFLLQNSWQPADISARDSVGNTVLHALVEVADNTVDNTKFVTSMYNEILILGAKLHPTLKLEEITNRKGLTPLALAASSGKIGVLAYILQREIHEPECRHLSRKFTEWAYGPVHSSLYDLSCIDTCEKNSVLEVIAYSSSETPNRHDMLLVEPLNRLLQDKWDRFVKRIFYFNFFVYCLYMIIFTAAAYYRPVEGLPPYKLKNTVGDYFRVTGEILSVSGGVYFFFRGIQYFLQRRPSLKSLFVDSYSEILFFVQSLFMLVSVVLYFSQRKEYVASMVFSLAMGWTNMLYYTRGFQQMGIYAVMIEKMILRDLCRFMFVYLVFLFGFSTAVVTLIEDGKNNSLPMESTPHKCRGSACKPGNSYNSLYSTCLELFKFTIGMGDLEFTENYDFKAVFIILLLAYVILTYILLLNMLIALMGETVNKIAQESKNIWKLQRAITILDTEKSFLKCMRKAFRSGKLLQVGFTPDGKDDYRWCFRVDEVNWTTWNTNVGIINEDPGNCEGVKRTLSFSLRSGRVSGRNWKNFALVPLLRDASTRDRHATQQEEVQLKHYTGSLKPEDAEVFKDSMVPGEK

Structure (SMILES)	IC50 [1]	IC50 [2] [µM]
Fc1cc(-c2cc(C(F)(F)F)cc3[nH]c(N4CCN(c5ncccc5C(F)(F)F)CC4)nc23)cc(F)c1F	0.026 µM	0.033
FC(F)(F)Oc1cccc(-c2cc(C(F)(F)F)cc3[nH]c(N4CCN(c5ncccc5C(F)(F)F)CC4)nc23)c1	0.021 µM	0.026
Fc1ccc(-c2ccc3[nH]c(N4CCN(c5ncccc5C(F)(F)F)CC4)nc3c2)cc1F	0.351 µM	1.14
COC(=O)c1ccc2nc(N3CCN(c4ncccc4C(F)(F)F)CC3)[nH]c2c1	> 4 µM	1.23
CC(C)(C)c1ccc2nc(N3CCN(c4ncccc4Cl)CC3)[nH]c2c1	0.31 µM	0.087
FC(F)(F)c1ccc2nc(N3CCN(c4ncccc4C(F)(F)F)CC3)n(Cc3ccccc3)c2c1	0.151 µM and 0.157 µM	0.577
C[C@@H]1CN(c2ncc(C(=O)O)cc2Cl)CCN1c1nc2c(-c3cc(F)c(F)c(F)c3)cc(C(F)(F)F)cc2[nH]1	0.027 µM	0.046
FC(F)(F)c1ccc2[nH]c(N3CCN(c4ncncc4Cl)CC3)nc2c1	> 40 µM	2.11
C[C@H]1CN(c2ncccc2Br)CCN1c1nc2c(-c3cc(F)c(F)c(F)c3)cc(C(F)(F)F)cc2[nH]1	0.075 µM	0.104
FC(F)(F)c1ccc2[nH]c(N3CCN(c4ncccc4Cl)CC3)nc2c1	0.705 µM	0.309
FC(F)(F)c1ccc2nc(N3CCN(c4c(Cl)cncc4Cl)CC3)[nH]c2c1	1.99 µM	1.37
FC(F)(F)c1cc(-c2cnccn2)c2nc(N3CCN(c4ncccc4C(F)(F)F)CC3)[nH]c2c1	0.051 µM	0.129
FC(F)(F)c1ccc2nc(N3CCN(c4ccccc4C(F)(F)F)CC3)[nH]c2c1	0.406 µM	2.06
FC(F)(F)c1cc(C2CCC(C(F)(F)F)CC2)c2nc(N3CCN(c4ncccc4C(F)(F)F)CC3)[nH]c2c1 (configuration not stated)	0.009 µM	0.01
Nc1ccc(-c2cc(C(F)(F)F)cc3[nH]c(N4CCN(c5ncccc5C(F)(F)F)CC4)nc23)cc1	0.308 µM	1.9
FC(F)(F)c1ccc2[nH]c(N3CCN(c4ncccc4C(F)(F)F)CC3)nc2n1	1.41 µM	1.09
Nc1cc(C(F)(F)F)cc2[nH]c(N3CCN(c4ncccc4C(F)(F)F)CC3)nc12	> 4 µM	–
C[C@@H]1CN(c2ncc([C@@H](C)O)cc2Cl)CCN1c1nc2c(-c3cc(F)c(F)c(F)c3)cc(C(F)(F)F)cc2[nH]1	0.0023 µM	0.0006
C[C@@H]1CN(c2ncc(N)cc2Cl)CCN1c1nc2c(-c3ccc(F)cc3)cc(C(F)(F)F)cc2[nH]1	0.033 µM	0.098
CN(C)c1ccc(-c2cc(C(F)(F)F)cc3[nH]c(N4CCN(c5ncccc5C(F)(F)F)CC4)nc23)cc1	0.069 µM	0.108
C[C@@H]1CN(c2ncccc2C(F)(F)F)CCN1c1nc2ccc(C(F)(F)F)cc2[nH]1	0.035 µM	0.048
COC(=O)c1cnc(N2CCN(c3nc4c(-c5cc(F)c(F)c(F)c5)cc(C(F)(F)F)cc4[nH]3)[C@H](C)C2)c(Cl)c1	0.0003 µM	0.0003
FC(F)(F)c1cc(/C=C/c2ccccc2)c2[nH]c(N3CCN(c4ncccc4C(F)(F)F)CC3)nc2c1	0.14 µM	0.185
FC(F)(F)c1cc(-c2ccccc2)c2nc(N3CCN(c4ncccc4C(F)(F)F)CC3)[nH]c2c1	0.068 µM	0.141

Structure (SMILES)	IC50 [1]	IC50 [2] [µM]
FC(F)(F)c1cc(N2CCCCC2)c2[nH]c(N3CCN(c4ncccc4C(F)(F)F)CC3)nc2c1	0.021 µM	0.029
COc1ccc(-c2cc(C(F)(F)F)cc3[nH]c(N4CCN(c5ncccc5C(F)(F)F)CC4)nc23)cn1	0.099 µM	0.111
C[C@@H]1CN(c2ncc(CO)cc2Cl)CCN1c1nc2c(N(Cc3ccccc3)Cc3ccccc3)cc(C(F)(F)F)cc2[nH]1	0.0009 µM	0.0019
FC(F)(F)c1ccc2[nH]c(N3CCN(c4ccncc4Cl)CC3)nc2c1	8.03 µM	3.91
FC(F)(F)c1cc(Br)c2nc(N3CCN(c4ncccc4C(F)(F)F)CC3)[nH]c2c1	0.074 µM	0.131
FC(F)(F)c1ccc(CNc2cc3[nH]c(N4CCN(c5ncccc5C(F)(F)F)CC4)nc3cc2C(F)(F)F)cc1	0.141 µM	0.094
C[C@H](O)c1cnc(N2CCN(c3nc4c(-c5cc(F)c(F)c(F)c5)cc(C(F)(F)F)cc4[nH]3)[C@H](C)C2)c(Cl)c1	0.003 µM	0.0026
C[C@@H]1CN(c2ncc(CO)cc2Cl)CCN1c1nc2cc(C(F)(F)F)cc(NC(=O)OC(C)(C)C)c2[nH]1	0.0011 µM	0.0021
OCc1cnc(N2CCN(c3nc4ccc(C(F)(F)F)cc4[nH]3)CC2)c(Cl)c1	0.098 µM	0.064
N#Cc1cccnc1N1CCN(c2nc3cc(C(F)(F)F)ccc3[nH]2)CC1	7.08 µM	6.29
C[C@@H]1CN(c2ncc(CO)cc2Cl)CCN1c1nc2c(NCc3ccccc3)cc(C(F)(F)F)cc2[nH]1	0.0067 µM	0.007
CC(O)c1cnc(N2CCN(c3nc4c(-c5cc(F)c(F)c(F)c5)cc(C(F)(F)F)cc4[nH]3)[C@H](C)C2)c(C(F)(F)F)c1 (mixture of isomers)	0.001 µM	0.0015
FC(F)(F)c1ccc2nc(N3CCN(c4ncccc4C(F)(F)F)CC3)[nH]c2c1	0.301 µM	–
CC(C)(C)c1ccc2[nH]c(N3CCN(c4ncccc4C(F)(F)F)CC3)nc2c1	0.282 µM	0.183
CC(O)c1cnc(N2CCN(c3nc4ccc(C(F)(F)F)cc4[nH]3)CC2)c(Cl)c1 (racemic)	0.652 µM	0.461
CC[C@@H]1CN(c2ncccc2C(F)(F)F)CCN1c1nc2cc(C(F)(F)F)ccc2[nH]1	> 4 µM	0.648
CNC(=O)c1cnc(N2CCN(c3nc4ccc(C(F)(F)F)cc4[nH]3)CC2)c(Cl)c1	> 40 µM	0.493
FC(F)(F)c1ccc2[nH]c(N3CCN(c4ncccc4I)CC3)nc2c1	0.31 µM	0.221
CCC[C@@H]1CN(c2ncccc2C(F)(F)F)CCN1c1nc2cc(C(F)(F)F)ccc2[nH]1	> 4 µM	–
FC(F)(F)c1cc(-c2ccncc2)c2[nH]c(N3CCN(c4ncccc4C(F)(F)F)CC3)nc2c1	0.188 µM	0.267
FC(F)(F)c1cccnc1N1CCN(c2nc3ccc(Br)cc3[nH]2)CC1	0.194 µM	0.123
FC(F)(F)c1ccc(-c2cc3[nH]c(N4CCN(c5ncccc5C(F)(F)F)CC4)nc3cc2C(F)(F)F)cc1	0.201 µM	8.24
C[C@@H]1CN(c2ncc(NC(=O)CO)cc2Cl)CCN1c1nc2c(-c3ccc(F)cc3)cc(C(F)(F)F)cc2[nH]1	0.0092 µM	0.03
O=[N+]([O-])c1cc(C(F)(F)F)cc2[nH]c(N3CCN(c4ncccc4C(F)(F)F)CC3)nc12	0.878 µM	1.66

Structure (SMILES)	IC50 [1]	IC50 [2] [µM]
FC(F)(F)c1ccc2[nH]c(N3CCN(c4ccncc4C(F)(F)F)CC3)nc2c1	2.85 µM	2.38
FC(F)(F)c1cc2[nH]c(N3CCN(c4ncccc4C(F)(F)F)CC3)nc2cc1Br	0.043 µM	0.166
C[C@@H]1CN(c2ncc(CO)cc2C(F)(F)F)CCN1c1nc2c(-c3cc(F)c(F)c(F)c3)cc(C(F)(F)F)cc2[nH]1	0.0007 µM	0.0014
NC(=O)c1cnc(N2CCN(c3nc4cc(C(F)(F)F)ccc4[nH]3)CC2)c(Cl)c1	1 µM	0.43
C[C@@H]1CN(c2ncc(Br)cc2Cl)CCN1c1nc2c(-c3cc(F)c(F)c(F)c3)cc(C(F)(F)F)cc2[nH]1	0.0033 µM	0.0034
Fc1ccc2[nH]c(N3CCN(c4ncccc4C(F)(F)F)CC3)nc2c1	> 4 µM	> 4
FC(F)(F)c1cc(-c2cccs2)c2[nH]c(N3CCN(c4ncccc4C(F)(F)F)CC3)nc2c1	0.221 µM	0.373
C[C@@H]1CN(c2ncccc2Br)CCN1c1nc2c(-c3cc(F)c(F)c(F)c3)cc(C(F)(F)F)cc2[nH]1	0.0026 µM	0.0067
FC(F)(F)c1cccnc1N1CCN(c2nc3ccc(Cl)cc3[nH]2)CC1	17.3 µM	1.13
Cc1ccc2[nH]c(N3CCN(c4ncccc4C(F)(F)F)CC3)nc2c1	> 4 µM	–
FC(F)(F)c1cnc2nc(N3CCN(c4ncccc4C(F)(F)F)CC3)[nH]c2c1	0.884 µM	1.55
FC(F)(F)c1cc(N2CCOCC2)c2[nH]c(N3CCN(c4ncccc4C(F)(F)F)CC3)nc2c1	0.095 µM	0.05
Fc1cc(CNc2cc(C(F)(F)F)cc3[nH]c(N4CCN(c5ncccc5C(F)(F)F)CC4)nc23)cc(F)c1F	0.081 µM	0.132
FC(F)(F)c1ccnc(N2CCN(c3nc4cc(C(F)(F)F)ccc4[nH]3)CC2)c1	11.9 µM	> 5.64
FC(F)(F)c1cc(-c2nccs2)c2nc(N3CCN(c4ncccc4C(F)(F)F)CC3)[nH]c2c1	0.454 µM	0.688
CC(=O)c1cnc(N2CCN(c3nc4cc(C(F)(F)F)ccc4[nH]3)CC2)c(Cl)c1	0.832 µM	0.581
N#Cc1ccc2[nH]c(N3CCN(c4ncccc4C(F)(F)F)CC3)nc2c1	> 4 µM	3.3
C[C@@H]1CN(c2nc3c(-c4cc(F)c(F)c(F)c4)cc(C(F)(F)F)cc3[nH]2)CCN1c1ncccc1Br	0.0018 µM	0.0043
FC(F)(F)c1ccc2[nH]c(N3CCN(c4c(Cl)cccc4Cl)CC3)nc2c1	1.27 µM	> 40
CC(C)(C)c1ccc(-c2cc(C(F)(F)F)cc3[nH]c(N4CCN(c5ncccc5C(F)(F)F)CC4)nc23)cc1	0.004 µM	–
FC(F)(F)c1cc(-c2cc3ccccc3s2)c2nc(N3CCN(c4ncccc4C(F)(F)F)CC3)[nH]c2c1	0.022 µM	0.026
FC(F)(F)c1ccc(-c2cc(C(F)(F)F)cc3[nH]c(N4CCN(c5ncccc5C(F)(F)F)CC4)nc23)cc1	0.037 µM	0.051
FC(F)(F)c1ccc(N2CCN(c3nc4cc(C(F)(F)F)ccc4[nH]3)CC2)nc1	> 40 µM	11.3

Source: ChEMBL document CHEMBL1148652, “Design of potent, orally available antagonists of the transient receptor potential vanilloid 1. Structure-activity relationships of 2-piperazin-1-yl-1H-benzimidazoles” (J Med Chem, 2006)
